Active and inactive are the calls of the source.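 The calls were made as follows, unless noted: active = viability at or under a set limit in both replicates, limit being median viability minus 3 SD (cut at about 48% in these data, passing the limit was not always enough); inconclusive = at or under the limit in just one replicate; inactive = at or above the limit in both replicates.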
Legend:
[1] = Her2 expression decrease, cell viability multiplex – SKBR3 breast tumor cells, AlphaScreen, ATP viability, primary screen (AID 461;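 active = Her2 level under about 52% in both replicate screens, with viability over 70% of control, limit read from the data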;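 as to Her2 level: lower value means less Her2 protein in the cells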;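 as to viability: percent of carrier control wells set as 100% viability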); details: SKBR3 Her2 protein level, 18-24 h, measured here: SKBR3 viability, ATP luminescence, at 10 µM
[2] = target: Receptor tyrosine-protein kinase erbB-2 (Homo sapiens) (UniProt P04626); assay: as above; details: 18-24 h, at 10 µM, stronger effect = lower value
Receptor tyrosine-protein kinase erbB-2 (Homo sapiens), sequence (P04626 whole entry, looked up): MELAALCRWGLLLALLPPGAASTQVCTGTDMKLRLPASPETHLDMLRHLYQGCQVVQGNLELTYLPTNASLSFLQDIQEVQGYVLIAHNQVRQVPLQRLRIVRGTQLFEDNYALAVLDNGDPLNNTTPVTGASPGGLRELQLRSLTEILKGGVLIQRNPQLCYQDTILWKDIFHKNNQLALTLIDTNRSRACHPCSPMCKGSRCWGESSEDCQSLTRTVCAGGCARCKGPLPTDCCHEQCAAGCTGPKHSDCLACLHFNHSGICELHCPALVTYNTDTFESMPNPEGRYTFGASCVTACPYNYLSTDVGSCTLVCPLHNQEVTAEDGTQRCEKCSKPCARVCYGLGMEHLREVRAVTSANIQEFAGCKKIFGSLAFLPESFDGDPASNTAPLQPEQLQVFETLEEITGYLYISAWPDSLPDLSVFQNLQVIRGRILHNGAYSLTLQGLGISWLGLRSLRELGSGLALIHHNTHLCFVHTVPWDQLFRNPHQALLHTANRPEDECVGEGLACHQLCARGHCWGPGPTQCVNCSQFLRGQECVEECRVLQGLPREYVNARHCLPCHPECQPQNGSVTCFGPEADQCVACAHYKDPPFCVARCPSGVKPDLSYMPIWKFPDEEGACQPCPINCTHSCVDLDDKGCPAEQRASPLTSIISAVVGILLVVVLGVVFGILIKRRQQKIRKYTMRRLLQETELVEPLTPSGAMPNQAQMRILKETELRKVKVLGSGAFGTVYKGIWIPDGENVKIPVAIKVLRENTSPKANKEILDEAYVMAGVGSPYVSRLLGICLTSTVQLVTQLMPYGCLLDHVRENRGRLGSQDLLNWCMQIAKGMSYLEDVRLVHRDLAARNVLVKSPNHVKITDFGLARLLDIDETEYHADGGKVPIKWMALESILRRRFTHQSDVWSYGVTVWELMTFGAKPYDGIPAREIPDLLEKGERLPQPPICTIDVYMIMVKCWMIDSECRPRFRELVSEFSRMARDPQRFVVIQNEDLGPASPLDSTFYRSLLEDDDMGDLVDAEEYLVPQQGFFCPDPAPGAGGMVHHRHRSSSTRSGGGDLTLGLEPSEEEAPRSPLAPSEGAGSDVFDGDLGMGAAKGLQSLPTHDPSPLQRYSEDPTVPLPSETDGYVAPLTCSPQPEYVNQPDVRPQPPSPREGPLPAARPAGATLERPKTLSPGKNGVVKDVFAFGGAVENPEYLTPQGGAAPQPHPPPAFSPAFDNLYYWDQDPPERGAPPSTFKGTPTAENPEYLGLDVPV

[3] = reduced viability of SK-BR-3 breast cancer cells – cell-based, 24 h, human, pilot screen (AID 572;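 active = viability at or below 10% of carrier control in both of two separate runs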;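 also: compound exposure lasted between 18 and 24 h rather than exactly 24 h; 100% = carrier-treated control wells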); details: SK-BR-3 viability, CellTiter-Glo luminescence, at 10 µM, stronger effect = lower value
[4] = HUVEC growth inhibition – cell-based, human, primary screen (AID 575;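 active = viability at or below 30% in both replicate assays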;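 also: 100% = median of untreated cell wells with 0.1% DMSO on each plate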); details: HUVEC proliferation, CellTiter-Glo luminescence, 72 h; at 10 µM; stronger effect = lower value
Method in brief: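 Test system – primary HUVEC, no more than 12 passages · Dosing – one dose, 10 µM final, 0.1% DMSO · Times – 72 h treatment at 37 °C · Measured by – ATP-based CellTiter-Glo luminescent read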

[5] = H69AR cell proliferation blockers – human, duplicate replicates, primary screen (AID 580); details: H69AR lung tumor cells viability, ATP luminescence, 72 h; at 10 µM; stronger effect = lower value;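 also: 100% = mean luminescence of untreated wells and 0% = no signal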
[6] = MRP1 drug-resistance reversers in H69AR cells – cell-based, doxorubicin co-treatment, pilot screen (AID 601;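 active = viability loss from added drug above about 55%, and viability with drug at most 40%, in both replicates, limit read from the data, passing the limit was not always enough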); details: CellTiter-Glo, 72 h, at 10 µM; for differential viability (reversal): stronger effect = higher value
[7] = yeast transport mutant growth inhibition pilot in 384-well plates, post-Golgi transport modulator project (AID 636; in the data active = inhibition above about 31%); details: absorbance 615 nm, about 18 h, stronger effect = higher value
[8] = growth suppression of yeast trafficking mutant, preliminary HTS, modulators of trafficking downstream of Golgi apparatus project, 1536-format plate, OD 615 nm (AID 637; in the data active = inhibition above about 30%); details: yeast transport mutant growth, absorbance 615 nm, 18 h; stronger effect = higher value
[9] = H69AR cells + 2 uM doxorubicin, measured here: viability with 2 uM doxorubicin, stronger effect = lower value
[10] = H69AR cells, compound alone cytotoxicity

Compound | viability [1] [%] | Her2 level [2] | viability [3] | viability [4] | viability [5] | differential viability (reversal) ([6]; H69AR cells + 2 uM doxorubicin) | viability [6, 9] [%] | viability [6, 10] [%] | inhibition [7] | inhibition [8]
CCOC(=O)N1CCC(NC(=O)CCN2C(=O)COc3ccccc32)CC1 | 100 | 106% (inactive) | 100% (inactive) | 100% (inactive) | 84.1% (inactive) | 6.63% (inactive) | 77.5 | 84.1 | 0% (inactive) | -6.17% (inactive)
COc1ccc2nc(NC(=O)C3CCCN(S(=O)(=O)c4cccc5nsnc45)C3)sc2c1 (stereo not given) | 96.5 | 97.5% (inactive) | 96.5% (inactive) | 75% (inactive) | 83.1% (inactive) | -10.1% (inactive) | 93.2 | 83.1 | 4.53% (inactive) | -2.7% (inactive)
O=C(C1CCCCC1)N1CCC(c2nc3c(nnn3Cc3c(F)cccc3Cl)c(=O)[nH]2)CC1 | 87.5 | 96.5% (inactive) | 87.5% (inactive) | 85.2% (inactive) | 71.3% (inactive) | 48.4% (inactive) | 22.9 | 71.3 | -3.77% (inactive) | -6.39% (inactive)
CCCN(CCC)CCNC(=O)C(NS(=O)(=O)c1ccc2c(c1)CCC(=O)N2)c1ccccc1 (stereo not given) | 87.5 | 86.5% (inactive) | 87.5% (inactive) | 108% (inactive) | 89.4% (inactive) | 0.46% (inactive) | 89 | 89.4 | 1.05% (inactive) | -1.45% (inactive)
O=C1CC(C2CCCO2)C(=O)N1Cc1ccccc1 (stereo not given) | 98 | 94% (inactive) | 98% (inactive) | 90.2% (inactive) | 103% (inactive) | 3.39% (inactive) | 99.4 | 103 | -6.08% (inactive) | -0.66% (inactive)
O=S(=O)(NCc1ccccc1)c1ccc2c(c1)OCCO2 | 124 | 110% (inactive) | 124% (inactive) | 97.1% (inactive) | 76.8% (inactive) | -7.4% (inactive) | 84.2 | 76.8 | -3.9% (inactive) | -2.7% (inactive)
CN1CCCC(OC(=O)COc2ccc(Br)cc2)C1 (stereo not given) | 93.5 | 108% (inactive) | 93.5% (inactive) | 91.4% (inactive) | 89.7% (inactive) | -2.85% (inactive) | 92.5 | 89.7 | -0.8% (inactive) | -1.48% (inactive)
CC(CCc1ccccc1)NCc1ccncc1 (stereo not given) | 102 | 99.5% (inactive) | 102% (inactive) | 108% (inactive) | 84.9% (inactive) | -4.29% (inactive) | 89.2 | 84.9 | -6.53% (inactive) | 0.48% (inactive)
Cc1ccc2c(c1)-c1cc(C)nn1C(c1ccc3c(c1)OCO3)N2 (stereo not given) | 100 | 100% (inactive) | 100% (inactive) | 54% (inactive) | 87.2% (inactive) | -11.2% (inactive) | 98.4 | 87.2 | -2.76% (inactive) | -3.55% (inactive)
COCCn1c(SCC(=O)Nc2nnc(C)s2)nnc1-c1c[nH]c2ccccc12 | 104 | 84% (inactive) | 104% (inactive) | 111% (inactive) | 103% (inactive) | 14.8% (inactive) | 88.6 | 103 | -1.71% (inactive) | -6% (inactive)
CC(C)c1nnc(NC(=O)c2cnccn2)s1 | 87.5 | 88.5% (inactive) | 87.5% (inactive) | 104% (inactive) | 92.2% (inactive) | -0.1% (inactive) | 92.3 | 92.2 | -3.65% (inactive) | -2.46% (inactive)
COc1ccc(C2=NO[C@@H]3C(=O)N(c4cccc(C)c4C)C(=O)[C@H]23)cc1OC | 104 | 106% (inactive) | 104% (inactive) | 97.7% (inactive) | 91.5% (inactive) | -7.95% (inactive) | 99.5 | 91.5 | 4.29% (inactive) | -3.49% (inactive)
N#Cc1nc(COc2ccccc2)oc1NCCCn1ccnc1 | 104 | 103% (inactive) | 104% (inactive) | 96.5% (inactive) | 112% (inactive) | 5.22% (inactive) | 107 | 112 | -0.39% (inactive) | 5.56% (inactive)
O=S1(=O)CC(N2CCCCC2)C(N2CCCCC2)C1 (stereo not given) | 104 | 91.5% (inactive) | 104% (inactive) | 108% (inactive) | 95.3% (inactive) | 16.9% (inactive) | 78.3 | 95.3 | -2.99% (inactive) | 1.27% (inactive)
COC(=O)c1cc2oc(C)cc2n1CC(=O)N(C)c1ccccc1 | 93 | 92.5% (inactive) | 93% (inactive) | 83.2% (inactive) | 95.4% (inactive) | 7.45% (inactive) | 88 | 95.4 | -1.92% (inactive) | -2.17% (inactive)
COc1ccccc1OCCSc1nc2ccccc2c(=O)[nH]1 | 81.5 | 105% (inactive) | 81.5% (inactive) | 84.6% (inactive) | 95.2% (inactive) | 15.1% (inactive) | 80.1 | 95.2 | -3.97% (inactive) | -4% (inactive)
O=C(Nc1ccc(F)cc1F)NC1CC(=O)N(Cc2ccccc2)C1 (stereo not given) | 92.5 | 89.5% (inactive) | 92.5% (inactive) | 109% (inactive) | 95.1% (inactive) | 0.32% (inactive) | 94.8 | 95.1 | 1.78% (inactive) | 26.2% (inactive)
CCCC(C)C(=O)Nc1ccc(C(N)=O)cc1 (stereo not given) | 95 | 93.5% (inactive) | 95% (inactive) | 96% (inactive) | 93.1% (inactive) | 7.36% (inactive) | 85.7 | 93.1 | -5.81% (inactive) | -1.33% (inactive)
Cc1nc(N2CCOCC2)[nH]c(=O)c1CCC(C)C | 120 | 82% (inactive) | 120% (inactive) | 87.7% (inactive) | 91.9% (inactive) | 0.88% (inactive) | 91 | 91.9 | -1.58% (inactive) | 1.11% (inactive)
CC(C(=O)N1CCCCC1)n1ncn2cccc2c1=O (stereo not given) | 93.5 | 93.5% (inactive) | 93.5% (inactive) | 94.2% (inactive) | 102% (inactive) | 17.3% (inactive) | 85.1 | 102 | -1.58% (inactive) | -2.91% (inactive)
CCCCCn1c(CN2CCN(C(=O)OCC)CC2)nc2c1c(=O)[nH]c(=O)n2C | 82 | 94.5% (inactive) | 82% (inactive) | 88.9% (inactive) | 98.5% (inactive) | 15.8% (inactive) | 82.7 | 98.5 | -0.67% (inactive) | 0.16% (inactive)
Cc1ccc2cc(CN(CC3CCCO3)S(=O)(=O)c3ccc4c(c3)OCCO4)c(=O)[nH]c2c1C (stereo not given) | 86.5 | 80% (inactive) | 86.5% (inactive) | 84.1% (inactive) | 86.1% (inactive) | 3.25% (inactive) | 82.9 | 86.1 | -5.07% (inactive) | -6.03% (inactive)
CCOC(=O)c1ccc2nc(C)c3c(c2c1)OC(C)C3 (stereo not given) | 92 | 124% (inactive) | 92% (inactive) | 97.1% (inactive) | 87.9% (inactive) | 11% (inactive) | 76.9 | 87.9 | -2.6% (inactive) | -5.67% (inactive)
COc1ccc(CCNC(=O)c2cnc3scc(C)n3c2=O)cc1OC | 78 | 89% (inactive) | 78% (inactive) | 90.4% (inactive) | 94.8% (inactive) | 1.87% (inactive) | 92.9 | 94.8 | -6.27% (inactive) | 2% (inactive)
CC(=O)Nc1ccc(OC(=O)c2cccs2)cc1 | 101 | 97% (inactive) | 101% (inactive) | 103% (inactive) | 87% (inactive) | -13.6% (inactive) | 101 | 87 | -1.17% (inactive) | -4.59% (inactive)
Cc1cnc(SCCc2ccncc2)nc1C | 97 | 109% (inactive) | 97% (inactive) | 109% (inactive) | 86.6% (inactive) | 9.61% (inactive) | 76.9 | 86.6 | -2.05% (inactive) | 5.17% (inactive)
CCc1nc(N)c(C#N)c(-c2ccc(OC)c(OC)c2)c1C | 98.5 | 93% (inactive) | 98.5% (inactive) | 91.4% (inactive) | 87.2% (inactive) | 9.15% (inactive) | 78.1 | 87.2 | -6.93% (inactive) | 3.33% (inactive)
Cc1cc(NC(=O)c2cnn3cccnc23)no1 | 101 | 108% (inactive) | 101% (inactive) | 97% (inactive) | 97.8% (inactive) | 4.21% (inactive) | 93.5 | 97.8 | -0.92% (inactive) | -5.65% (inactive)
Cc1ccc(C(=O)NC2CC3CCCC(C2)N3C(=O)NC2CCCCC2)cc1 (stereo not given) | 92 | 109% (inactive) | 92% (inactive) | 111% (inactive) | 98.5% (inactive) | 7.93% (inactive) | 90.6 | 98.5 | -5.73% (inactive) | -2.1% (inactive)
